# Results collected from several papers.
# Lines come from different studies, so protocols differ.
SMILES,test,test system,conditions,quantity,value
CCN1CCN(C(=O)c2ccc(-n3nc(-c4cccnc4)c4c3-c3sc(NC(C)=O)nc3CC4)cc2)CC1,,,,logP,3.16
O=c1ccc2ccc(O)cc2o1,metabolic stability,"dog, liver microsomes",,scaled CLint,1720 mL/min/kg
COc1cc(N2CCC(N3CCN(C)CC3)CC2)ccc1Nc1ncc(Cl)c(Nc2ccccc2P(C)(C)=O)n1,,,,logP,2.69
CCOC(=O)CN(C(=O)c1ccn2ncc(-c3ccc(C(=O)NC)cc3)c2c1)c1ccc(Cl)cc1,,"female C57BL/6 mouse, plasma","oral, 10 mg/kg, 4 h",concentration,150 nM
Cc1cc2sc(N)nc2c2cccnc12,,"female BALB/c mouse, plasma","intraperitoneal, 30 mg/kg, 24 h, single dose",concentration,32.7 ng/mL
O=C1NC(=O)/C(=C/c2ccc3ncnc(N4CCCCC4)c3n2)S1,,,,logP,2.33
CCOC(=O)c1cc(Cl)cc(NC(=O)c2sc(Cl)cc2S(=O)(=O)N(C)c2ccc(OCC)c(OC)c2)c1,,"male C57BL/6 mouse, brain","intraperitoneal, 10 mg/kg, 1 h",concentration,6.45 ng/g
O=C1NC(=O)/C(=C/c2ccc3ncnc(N4CCC(F)(F)CC4)c3n2)S1,,,,logP,2.51
CCOc1ccc2ccc(=O)oc2c1,metabolic stability,"male beagle dog, hepatocytes",1 µM,hepatocyte CLint,> 46.2 µL/min/10⁶ cells
CNC(=O)c1ccc(-c2cnn3ccc(C(=O)N(C[C@H]4CCC(=O)O4)c4ccc(OC(F)(F)F)cc4)cc23)cc1,,"female C57BL/6 mouse, plasma","oral, 10 mg/kg, 1 h",concentration,31.4 nM
CN(C)CC#Cc1ccc2[nH]c3c(c2c1)-c1nc(N)ncc1CCC3,,"male CD-1 mouse, plasma","intraperitoneal, 30 mg/kg, 1 h, single dose",concentration,697 ng/mL
CCN1CCN(Cc2ccc(NC(=O)c3ccc(C)c(NC(=O)c4cncc(-c5cccs5)c4)c3)cc2C(F)(F)F)CC1,,"mouse, plasma","intraperitoneal, 20 mg/kg, single dose",half-life,2.52 h
CN(C(=O)c1ccn2ncc(-c3ccc(C(N)=O)cc3)c2c1)c1ccc(C#N)cn1,,"female C57BL/6 mouse, plasma","oral, 10 mg/kg, 4 h",concentration,519 nM
